Results on two molecules are retold here after paper PMC8248410 (Chemmedchem, 2021).

Where a SMILES comes first, the peptide text is derived from it.

The experiment has as its system HIV‐1NL4‐3. Nature of the experiment: SEAP reporter cell HIV‐1 infection assay. Conditions: running text on Table 1 data; compared with P6‐2. In kind it is cell-based. Put shortly: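 CEMx174 indicator cells carrying SEAP under SIV LTR control, grown in RPMI 1640 with 10 % heat‑inactivated FCS, glutamine, penicillin and streptomycin. Peptides added to cells before HIV‑1 NL4‑3, which came from 293T transfection supernatant harvested at 48 h and filtered. SEAP activity in supernatant read 3 days post‑infection by commercial kit. Mean and SEM of ≥3 independent experiments; IC50 from fitted curves.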

Take “Ac-LCDCPNGPWAWVPAFCQAVG-OH (cysteine pairing not given here) [P6‐2‐9]”: the “HIV‐1 inhibitory activity, result in words” value is on record as “approximately tenfold loss”.

Take `CC(=O)N[C@@H](CC(C)C)C(=O)N[C@@H](CS)C(=O)N[C@@H](CC(=O)O)C(=O)N[C@@H](CS)C(=O)N1CCC[C@H]1C(=O)N[C@@H](CC(N)=O)C(=O)NCC(=O)N1CCC[C@H]1C(=O)N[C@@H](Cc1c[nH]c2ccccc12)C(=O)N[C@H](C(=O)N[C@@H](Cc1c[nH]c2ccccc12)C(=O)N[C@@H](C)C(=O)N1CCC[C@H]1C(=O)N[C@@H](C)C(=O)N[C@@H](Cc1ccccc1)C(=O)N[C@@H](CS)C(=O)N[C@@H](CCC(N)=O)C(=O)N[C@@H](C)C(=O)N[C@H](C(=O)NCC(=O)O)C(C)C)C(C)C` [P6‐2‐11] (Ac-LCDCPNGPWVWAPAFCQAVG-OH): the “HIV‐1 inhibitory activity, result in words” value is reported as “approximately tenfold loss”.
